Measurements reported in ChEMBL document CHEMBL3826882, “Discovery of 1-((2R,4aR,6R,7R,7aR)-2-Isopropoxy-2-oxidodihydro-4H,6H-spiro[furo[3,2-d][1,3,2]dioxaphosphinine-7,2'-oxetan]-6-yl)pyrimidine-2,4(1H,3H)-dione (JNJ-54257099), a 3'-5'-Cyclic Phosphate Ester Prodrug of 2'-Deoxy-2'-Spirooxetane Uridine Triphosphate Useful for HCV Inhibition” (J Med Chem, 2016).

How the values were obtained:
Hepatocyte [1] = assay: Prodrug conversion in human primary hepatocytes assessed as 2'-deoxy-2'-spirooxetane uridine triphosphate level per million cells at 2 uM after 24 hrs using radiolabelled compound by LC-MS/MS analysis; type: ADME, cell-based
Outline: (§1)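 Study A: fresh primary hepatocyte cultures from mouse, rat, dog and human incubated with tritiated prodrug at 2 or 62.5 µM for 4 or 24 h. Triphosphate in cell lysates reported as pmol/million hepatocytes. Duplicate or single measurements.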

Hepatocyte [2] = assay: Prodrug conversion in mouse primary hepatocytes assessed as 2'-deoxy-2'-spirooxetane uridine triphosphate level per million cells at 62.5 uM after 4 hrs using radiolabelled compound by LC-MS/MS analysis; type: ADME, cell-based; outline: as §1
Hepatocyte [3] = assay: Prodrug conversion in human primary hepatocytes assessed as 2'-deoxy-2'-spirooxetane uridine triphosphate level per million cells at 62.5 uM after 24 hrs using radiolabelled compound by LC-MS/MS analysis; type: ADME, cell-based; outline: as §1
[4] = Drug metabolism in dog primary hepatocytes assessed as 1-[(4aR,6R,7R,7aR)-2-hydroxy-2-oxidodihydro-4H-spiro[furo[3,2-d][1,3,2]dioxaphosphinine-7,2'-oxetan]-6-yl]pyrimidine-2,4(1H,3H)-dione formation at 2 to 62.5 uM after 4 hrs using radiolabelled compound by LC-MS/MS analysis; type: ADME, cell-based, Canis lupus familiaris, Hepatocyte
Outline: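 Study A: primary cultured hepatocytes (mouse, rat, dog, human) incubated with 2 or 62.5 µM 5'-[3H]-labelled prodrug for 4 and 24 h. Cell lysates were analysed for triphosphate. Supernatants were protein-precipitated and profiled by HPLC with radioactivity detection. Cyclic monophosphate was also assessed by LC/MS/MS.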

Hepatocyte [5] = assay: Drug metabolism in human primary hepatocyte supernatant assessed as 1-((4R,5R,7R,8R)-8-hydroxy-7-(hydroxymethyl)-1,6-dioxaspiro[3.4]octan-5-yl)pyrimidine-2,4(1H,3H)-dione formation at 2 to 62.5 uM after 4 to 24 hrs using radiolabeled compound by HPLC analysis; type: ADME, cell-based; details: hepatocytes
Outline: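 Fresh primary hepatocyte cultures incubated with tritiated prodrug (5'-[3H]) at 2 and 62.5 µM for 4 and 24 h. Supernatants taken after protein precipitation and profiled by HPLC with radioactivity detection. Cell lysates profiled for metabolites by radio-LC. Cyclic monophosphate also measured by LC/MS/MS.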

Hepatocyte [6] = assay: Stability in rat primary hepatocytes assessed as parent compound level at 2 to 62.5 uM after 24 hrs using radiolabeled compound by LC-MS/MS analysis; type: ADME, cell-based
Outline: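 Study A: rat primary cultured hepatocytes incubated with 5'-[3H]-labelled prodrug at 2 and 62.5 µM for 4 and 24h; cell lysates profiled by LC with radioactivity detection. Cyclic monophosphate co-eluted with parent and was assessed separately by LC/MS/MS. Duplicate or single measurements.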

Hepatocyte [7] = assay: Prodrug conversion in rat primary hepatocytes assessed as 2'-deoxy-2'-spirooxetane uridine triphosphate level per million cells at 62.5 uM after 4 hrs using radiolabelled compound by LC-MS/MS analysis; type: ADME, cell-based; outline: as §1
Hepatocyte [8] = assay: Drug metabolism in human hepatocytes assessed as ((4R,5R,7R,8R)-5-(2,4-dioxo-3,4-dihydropyrimidin-1(2H)-yl)-8-hydroxy-1,6-dioxaspiro[3.4]octan-7-yl)methyl dihydrogen phosphate formation in presence of CYP3A4 inhibitor ritonavir by LC-MS/MS analysis; type: ADME, cell-based
Hepatitis C virus [9] = assay: Antiviral activity against HCV genotype 1a infected in homozygous cDNA-uPA chimeric SCID mouse bearing humanized hepatocytes assessed as change in HCV RNA level in serum at 200 mg/kg, po qd administered through gavage for 7 days by RT-PCR method; type: functional, Hepacivirus hominis, subtype 1a, Hepatocyte
Outline: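 Male chimeric SCID cDNA-uPA+/+ mice with human hepatocyte liver (≥70% replacement by blood human albumin) and serum HCV RNA >1.0×10^6 copies/mL the week before dosing. Oral gavage for 7 days in 20% HP-β-CD, 50-200 mg/kg QD or BID. Serum sampled pre-dose on days 1, 2, 3, 5 and 7. Real-time PCR; mean change in log10 copies/mL, day 7 vs day 1 pre-dose.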

[10] = AUC (0 to last) in mouse plasma at 50 mg/kg, po; type: ADME, organism-based; design: dose 50 mg/kg, route oral, time 0 - last
Outline: (§2)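 Oral dose 50 mg/kg, formulated in 20% HP-β-cyclodextrin. Prodrug and triphosphate were measured in plasma and liver (ng/mL or ng/g). Parameters derived were Cmax, tmax, AUC0-last, AUC0-inf and t1/2. Some prodrug data come from two independent studies.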

Hepatocyte [11] = assay: Prodrug conversion in rat cryopreserved hepatocytes assessed as 2'-deoxy-2'-spirooxetane uridine triphosphate level per million cells at 10 uM after 2 hrs by LC-MS/MS analysis; type: ADME, cell-based
Outline: (§3)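 Plated cryopreserved hepatocytes (study B) incubated with 10 µM unlabeled prodrug for 2, 8 or 24 h. Triphosphate measured in cell lysates and expressed as pmol/million hepatocytes. Quantification limit 2 ng/10^6 cells.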

Hepatocyte [12] = assay: Prodrug conversion in human hepatocytes assessed as 2'-deoxy-2'-spirooxetane uridine triphosphate formation in presence of PDE4 inhibitor rolipram by LC-MS/MS analysis; type: ADME, cell-based
Liver [13] = assay: AUC (0 to last) in rat liver assessed as 2'-deoxy-2'-spirooxetane uridine triphosphate at 50 mg/kg, po; type: ADME, organism-based; details: in vivo; outline: as §2
Hepatocyte [14] = assay: Prodrug conversion in mouse primary hepatocytes assessed as 2'-deoxy-2'-spirooxetane uridine triphosphate formation measured at 8 hrs by LC-MS/MS analysis; type: ADME, cell-based
Outline: (§4)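 Hepatocyte primary cultures followed over time for triphosphate formation in cell lysates: rat and mouse up to 24 h, human up to 96 h.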

Liver [15] = assay: AUC (0 to infinity) in mouse liver at 50 mg/kg, po; type: ADME, organism-based; design: dose 50 mg/kg, route oral, time infinity; details: in vivo; outline: as §2
Liver [16] = assay: AUC (0 to last) in dog liver assessed as 2'-deoxy-2'-spirooxetane uridine triphosphate at 50 mg/kg, po; type: ADME, organism-based, Canis lupus familiaris; details: in vivo; outline: as §2
Hepatocyte [17] = assay: Prodrug conversion in human cryopreserved hepatocytes assessed as 2'-deoxy-2'-spirooxetane uridine triphosphate level per million cells at 10 uM after 8 hrs by LC-MS/MS analysis; type: ADME, cell-based; outline: as §3
[18] = Half life in dog plasma at 50 mg/kg, po; type: ADME, organism-based, Canis lupus familiaris
Outline: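 Single oral dose of 50 mg/kg in 20% HP-β-cyclodextrin. Prodrug and triphosphate measured in plasma and liver over time (tlast 6–30 h). Half-life, Cmax, tmax and AUC0-last derived; liver/plasma ratio taken from AUC0-last. Prodrug data pooled from two independent studies.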

[19] = AUC (0 to last) in rat plasma at 50 mg/kg, po; type: ADME, organism-based; design: dose 50 mg/kg, route oral, time 0 - last; outline: as §2
Hepatocyte [20] = assay: Prodrug conversion in human cryopreserved hepatocytes assessed as 2'-deoxy-2'-spirooxetane uridine triphosphate level per million cells at 10 uM after 2 hrs by LC-MS/MS analysis; type: ADME, cell-based; outline: as §3
[21] = Prodrug conversion in dog cryopreserved hepatocytes assessed as 2'-deoxy-2'-spirooxetane uridine triphosphate level per million cells at 10 uM after 8 hrs by LC-MS/MS analysis; type: ADME, cell-based, Canis lupus familiaris, Hepatocyte; outline: as §3
Hepatitis C virus [22] = assay: Antiviral activity against HCV genotype 1b infected in human HuH7 cells assessed as inhibition of viral replication after 3 days by luciferase reporter gene assay; type: functional, organism-based, Hepacivirus hominis; details: Huh-7, 72 h
Outline: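 HCV 1b subgenomic luciferase replicon (Huh7-luc, clone ET, adaptive mutations E1202G, T1280I, K1846T). 2,500 cells were incubated with compound over a 9-point, 1/4 dilution series for 3 days. Replication was read as luciferase activity.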

Hepatocyte [23] = assay: Prodrug conversion in rat primary hepatocytes assessed as 2'-deoxy-2'-spirooxetane uridine triphosphate formation measured at 2 hrs by LC-MS/MS analysis; type: ADME, cell-based; outline: as §4
Liver [24] = assay: Cmax in mouse liver assessed as 2'-deoxy-2'-spirooxetane uridine triphosphate at 50 mg/kg, po; type: ADME, organism-based; design: dose 50 mg/kg, route oral; details: in vivo

## [3H]C1O[P@](=O)(OC(C)C)O[C@@H]2[C@@H]1O[C@@H](n1ccc(=O)[nH]c1=O)[C@@]21CCO1 (some centres undefined)
Hepatocyte [1]
  Drug metabolism: 0.025 pmol
Hepatocyte [2]
  Drug metabolism: 0.12 pmol
Hepatocyte [3]
  Drug metabolism: 0.38 pmol
[4]
  Drug metabolism: metabolite_detected
Hepatocyte [5]
  Drug metabolism: metabolite_detected
Hepatocyte [6]
  Stability: Stable
Hepatocyte [7]
  Drug metabolism: 0.45 pmol

## CC(C)O[P@@]1(=O)OC[C@H]2O[C@@H](n3ccc(=O)[nH]c3=O)[C@@]3(CCO3)[C@@H]2O1
Hepatocyte [8]
  Drug metabolism: metabolite_notdetected
Hepatitis C virus [9]
  Activity: -0.64
[10]
  AUC(0-t): 2560 ng·h/mL
Hepatocyte [11]
  Drug metabolism: 0.181 pmol
Hepatocyte [12]
  Drug metabolism: metabolite_notdetected
Liver [13]
  AUClast: 719469 ng·h/g
Hepatocyte [14]
  Drug metabolism: metabolite_detected
Liver [15]
  AUC: 1706 ng·h/g
Liver [16]
  AUClast: 223803 ng·h/g
Hepatocyte [17]
  Drug metabolism: 0.172 pmol
[18]
  half-life: 7.3 h
[19]
  AUC(0-t): 7330 ng·h/mL
Hepatocyte [20]
  Drug metabolism: 0.087 pmol
[21]
  Drug metabolism: 0.004 pmol
Hepatitis C virus [22]
  EC50: > 100 µM
Hepatocyte [23]
  Drug metabolism: metabolite_detected
Liver [24]
  Cmax: 13633 ng/g
